Measurements reported in ChEMBL document CHEMBL4513216, “Probing the Open Global Health Chemical Diversity Library for Multistage-Active Starting Points for Next-Generation Antimalarials” (ACS Infect Dis, 2020).

Assay: Toxicity liver stage against HepG2, at 10uM
Format: cell-based
Set-up: test concentration 10 uM, cell line HepG2-A16-CD81EGFP
Conditions: human, HepG2-A16-CD81EGFP cells; read-out: INHIBITION
Method in brief: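 Uninfected HepG2-A16-CD81EGFP cells, 3 × 10^3 per well, 1536-well, plated on prespotted compound at 10 μM final, parasite-free screening media added to match infected plates; puromycin 10 μM positive, DMSO 0.5% negative; run in parallel with 48 h PbLuc assay at 37 °C, 5% CO2; viability by CellTiter-Glo luminescence, normalized to controls.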

Compound | cytotoxicity at 10 µM
CCc1noc(C)c1C(=O)N1CCCCC1Cn1cc(C)cn1 (stereo unspecified) | 10.8%
CCC(NC(=O)CC1CCN(CC)CC1)c1cn2cccnc2n1 (stereo unspecified) | 2.46%
CNC(=O)[C@H]1C[C@@H]2CN(S(=O)(=O)c3ccc(C)cc3)C[C@@H]2N1C | -2.19%
COc1ccccc1CNc1c(O)c(=O)c1=O | 4.65%
CCOC(C)c1noc(CN2CCCNCC2)n1 (stereo unspecified) | 5.44%
CCCS(=O)(=O)N1C[C@H](N(C)Cc2ccco2)[C@@H]2OCCC[C@@H]21 | -78.4%
CC(CN1CCC(CCO)CC1)n1cnc2ccccc21 (stereo unspecified) | 5.34%
COc1cc(Cl)ccc1CNC(=O)N1CCC(n2cncn2)CC1 | -0.861%
CC(C)n1cc(-c2c(C#N)c(N)nc3c2COCC3)cn1 | 17.2%
CNC(=O)[C@@H]1C[C@H](n2cc(-c3ccc(CN4CC=CC4)cc3)nn2)CN1 | 3.46%
CN1CCN(C2COC3(CCN(c4ccc(C#N)cc4)CC3)C2)CC1 (stereo unspecified) | 8.95%
CCCOc1cc(C)c2c(c1C)C[C@H]([C@H](C)C(=O)O)CC2 | -4.19%
Cc1ccc(Cl)c(C)c1NC(=O)N1CCCN(Cc2ccccn2)CC1 | 0.617%
CNC(=O)N1CCC2(CC1)CNc1ccc(F)cc12 | 10.1%
Cc1nc(CN2CCCC(N(C)Cc3cnn(C)c3)C2)no1 (stereo unspecified) | -7.72%
c1cncc(-c2nnn3c2COCC(CNC2CCOCC2)C3)c1 (stereo unspecified) | -77%
CCS(=O)(=O)NCCN(CCO)C1CCc2ccccc21 (stereo unspecified) | 14.4%
Cc1ccccc1CCCN(Cc1ccccn1)S(C)(=O)=O | 9.53%
O=C(NCCn1ccnc1)c1cc(F)cc(Br)c1 | -1.62%
Cc1ccc(N2CCC(c3nccn3Cc3cscn3)CC2)nn1 | -12.8%
CC(C)(C)OC(=O)NCC(=O)NCc1ccc(Cl)s1 | -11.3%
CC(O)CN1CCC(CNCCOCC(F)(F)F)CC1 (stereo unspecified) | 4.91%
O=C1CCc2cc(C(=O)NCc3ccc(Cl)s3)ccc2N1 | 3.65%

Compound | cytotoxicity at 10 µM
COc1c(C)cnc(CNC(=O)CCOCc2ccccc2)c1C | -4.31%
Cc1cnn(CC2CCCN2C(=O)CCc2c(C)noc2Cl)c1 (stereo unspecified) | -8.31%
CC(C)(C)CC(=O)NCC1CCCS1 (stereo unspecified) | 11.2%
N#Cc1ccc(N2CCCC(CO)(CCOc3ccccc3)C2)nc1 (stereo unspecified) | 17.4%
CCC(=O)Nc1cc(Br)cnc1OCC(F)(F)F | -1.24%
CCCS(=O)(=O)NC(=O)c1sc(C2CCCC2)nc1C | 0.521%
Cc1nc(C(=O)N2CCCC(c3ccc4sc(N)nc4n3)C2)co1 (stereo unspecified) | -11.9%
Cc1nn(C)c2nc(N3CCCCC3c3nccs3)sc12 (stereo unspecified) | 10.2%
COCCCNC(=O)NCc1nc(C)c(C)o1 | 10.1%
COc1ccccc1CC(=O)N1CCC(NCc2ccncc2)CC1 | -9.69%
COCC(=O)Nc1cc(S(=O)(=O)C(F)(F)F)ccc1OC | 17.3%
CC(C)Oc1cccc(C(=O)C2CCCN(S(=O)(=O)C(C)C)C2)c1 (stereo unspecified) | 5.47%
CCN(Cc1ccc2c(c1)OCCO2)C(=O)NCc1csc(C)n1 | -5.16%
CCCc1nnsc1C(=O)NCC(O)c1ccoc1 (stereo unspecified) | 4.25%
Cn1nnnc1SCCNC(=O)CC1CCc2ccccc21 (stereo unspecified) | -2.49%
Cc1cccc2cc(C(=O)N3CCC(F)(F)CC3)n(C)c12 | 3.76%
CC1CCCCN1C(=O)c1cn(-c2ccc(C(F)(F)F)cn2)nn1 (stereo unspecified) | -56.5%
O=C(CCC(=O)N1CCc2[nH]c3ccccc3c2C1)NCc1ccco1 | 3.59%
CCS(=O)(=O)c1ncc(CN(C)Cc2ccc(C)o2)n1CCOC | -4.66%
COc1c(C2CCCN2C(=O)c2cc(C)on2)c(C)nn1C (stereo unspecified) | 0.407%
NCC(c1cccnc1)N1CCOCC1 (stereo unspecified) | 4.32%
O=S(=O)(N1CCCCC1)N1CCc2nc(C3CCNCC3)ncc2C1 | -4.15%
CCc1nc(CCNC(=O)Nc2ccc(C(=O)NC)cc2)cs1 | 7.51%

Compound | cytotoxicity at 10 µM
Cc1ccc(N2CCCC3(CCN(C(=O)NC4CCCC4)C3)C2)nn1 (stereo unspecified) | -114%
CC1CCN(C(=O)C(C)Oc2ccc3c(c2)OCO3)CC1 (stereo unspecified) | -1.9%
NC(=O)[C@@H]1CCCN1C(=O)c1csc(-c2ccc(C(F)(F)F)cc2)n1 | -2%
O=c1c(NCc2ccncc2)c(NCC(O)CN2CCOCC2)c1=O (stereo unspecified) | -44%
O=C(NCc1cccc(F)c1)N1CCc2ncnc(NC3CC3)c2CC1 | -105%
CS(=O)(=O)NC1CC(=O)N(c2ccccc2Cl)C1 (stereo unspecified) | -0.585%
CCc1nc(C)c(C2CC(=O)Nc3c2c(-c2cccnc2)nn3C)[nH]1 (stereo unspecified) | -8.13%
CC(C)[C@@H]1CN(C2CCN(Cc3ccccc3)CC2)C[C@H]1NS(C)(=O)=O | -10.7%
CC(C)NC(=O)C1CN(Cc2ccc(F)cc2)CC12CCOCC2 (stereo unspecified) | 3.86%
CCC(=O)N1CSCC1C(=O)N(C)CCc1ccccc1 (stereo unspecified) | 19.5%
CC(C)N1CCC(c2ccnc3c(C(=O)N4CCOCC4)ncn23)CC1 | -5.89%
O=C(O)[C@]12CCCN(Cc3ccccn3)[C@@H]1CCN(c1cnccn1)C2 | 2.12%
Cc1cnn(CCNCc2c(C)nn(CCO)c2C)c1 | 6.35%
Cc1cc2n(n1)CC(CNCc1ccnc(-n3ccnc3C)c1)CN2 (stereo unspecified) | -4.95%
NCC1Cc2cc(F)cc(-c3cnccn3)c2O1 (stereo unspecified) | -9.78%
O=S(=O)(CCOc1ccc(F)cc1)Nc1cnn(CC(F)F)c1 | -4.87%
COCC(=O)N1CC[C@H]2O[C@@H](C)C[C@H]2C1 | -66.1%
COc1cccc(C2(CNC(C)c3nnc(C)o3)CCCC2)c1 (stereo unspecified) | -1.64%
CCO[C@@H]1CC[C@H]2[C@H]1OCCN2CCOCc1ccccc1 | -111%
Nc1nnnn1NCc1cccc(Cl)c1Cl | 11.5%
CSCC(=O)N1CCC2(CC1)c1ccccc1CC2O (stereo unspecified) | -19.8%
CCc1ccc(C(C)NC(=O)N2CCC(n3cncn3)CC2)cc1 (stereo unspecified) | -8.18%
CC1CCN(Cc2cnc(S(=O)(=O)CC3CC3)n2CC2CCCO2)CC1 (stereo unspecified) | 6.17%

Compound | cytotoxicity at 10 µM
O=C(Cc1ccsc1)N1CCCCC1c1ccn2ccnc2n1 (stereo unspecified) | -9.91%
O=C(N1CCOCC1)[C@@]12CCO[C@@H]1CCN(C1CCCC1)C2 | 7.83%
CCC(C)(C)C(=O)Nc1ccc2ccn(CC(=O)NC)c2c1 | 4.19%
CN(C)CCn1ccnc1C1CCCN(c2cc(N)ncn2)C1 (stereo unspecified) | -7.76%
CC1CCCCN1CCN(C)C(=O)c1cc(CN2CCC(O)CC2)on1 (stereo unspecified) | 1.14%
C[C@@H]1C[C@H](C(F)(F)F)n2nc(C3CCN(S(=O)(=O)N(C)C)CC3)cc2N1 | -17.9%
COCCN1CCN(S(=O)(=O)c2ccccc2)Cc2cccnc21 | 4.77%
Cc1nc(CN2CCO[C@@H]3CN(C(=O)NC(C)C)CC[C@@H]3C2)cs1 | 0.41%
FC(F)(F)c1cccc(CNc2nccc(C(F)(F)F)n2)c1 | -19%
COC(=O)CN1CCCN(C(=O)CCOc2cccc(C)c2C)CC1 | -1.73%
O=C1CCC2(CCN(CC[C@H](O)c3ccccc3)CC2)CN1CCO | -4%
COC[C@H]1CCCN1c1nccc(-c2cnn(-c3ccccc3C)c2)n1 | 8.63%
COc1ccc(C(CO)NC(=O)Nc2cccc(C(C)=O)c2)cc1 (stereo unspecified) | 3.43%
COc1ccc2c(c1)C(NCCc1ncc(C)s1)CCCO2 (stereo unspecified) | -3.86%
COCCN(Cc1sccc1C)Cc1nccn1CCOC | 2.33%
CCc1nccn1C1CCCN(C(=O)c2cnc3onc(C)c3c2)C1 (stereo unspecified) | -15.9%
CC(CCN1CCn2nc(CNC(=O)N(C)C)cc2C1)c1ccccc1 (stereo unspecified) | -11.8%
Cc1nc(CN2CCN(C(=O)CCc3cccnc3)CC2)no1 | -8.64%
O=C(CCc1nccs1)N1CCN(c2cccnn2)CC1 | -2.84%
O=C(N1CCCC1)N1CCN(Cc2cccnc2)c2ncccc2C1 | 3.33%
Cc1nc(COCC2CN(C(=O)N(C)C)Cc3nccn3C2)cs1 (stereo unspecified) | 4.48%
Cc1oc(-c2ccsc2)nc1CC(=O)NCCS(C)(=O)=O | -8.6%
Nc1ccnc(-c2cc(NC3CCNCC3)nc3[nH]ccc23)c1 | 3.18%

Compound | cytotoxicity at 10 µM
COc1ccc2[nH]cc(C(=O)CNc3nc(C)cs3)c2c1 | 6.04%
Cc1ccccc1C(=O)N1CCO[C@H]2[C@H](OCCN(C)C)CC[C@@H]21 | -2.95%
Cc1nc(CN2CCN(c3ccc4nncn4n3)C(C)C2)oc1C (stereo unspecified) | -2.91%
CC1(C)COCCN1C(=O)CCc1nc(-c2ccccn2)no1 | -4.59%
CN(C)c1ncc(-c2ccc(F)cc2)c(C2CNCCO2)n1 (stereo unspecified) | -5.68%
Cc1cnn(CCCNC(=O)CCC2CCCCN2C)c1 (stereo unspecified) | -7.32%
Cc1cc(C(=O)NC2CCN(C(=O)Nc3cccnc3)CC2)c(C)o1 | 6.62%
Cc1noc(C)c1CN1C[C@@H]2CCCO[C@@H]2[C@H](NS(C)(=O)=O)C1 | 12.2%
NC(=O)c1ccc(-n2ccnc2C2CC2)cc1N1CCCC1 | -3.82%
COCCN1C[C@@H]2CN(Cc3ccc(F)cc3)C[C@@H]2C1=O | -0.744%
COc1ccc2c(c1)OCC(CNC(=O)c1cnc(NC(C)C)nc1)C2 (stereo unspecified) | -5.07%
CCOC(=O)c1ccc(S(=O)(=O)NCC(CC)N2CCCC2)cc1 (stereo unspecified) | -7.4%
Cn1ccnc1CCNS(=O)(=O)c1cccc(Br)c1 | 4.95%
O=C(NCC1CC1)C1CCC2(CCN(C(=O)c3cccs3)CC2)O1 (stereo unspecified) | -0.979%
c1cc2c(c(-c3cc(N4CCOCC4)ncn3)c1)CCNC2 | -22.5%
CN1C(=O)C2(NC(=O)c3ccccc3O2)c2ccccc21 (stereo unspecified) | -7.65%
COC[C@@H]1CC[C@H]2[C@H](CCN2S(=O)(=O)c2cccc(F)c2)O1 | 2.24%
CCc1nc(C2CCCN(C(=O)C(C)(C)NS(C)(=O)=O)C2)no1 (stereo unspecified) | -12.1%
CCOC(C)c1nc(CN2CCN(CC(F)F)CC2)cs1 (stereo unspecified) | -8.94%
